# Reference: PMC3822283 (Nature structural & molecular biology, 2013)
# B1: TAB1(1-438): recombinant mouse TAB1(1-438), N-terminal HexaHistidine tag and TEV site (protein)
# chain: MAAQRRSLLQSEQQPSWTDDLPLCHLSGVGSASNRSYSADGKGTESHPPEDNWLKFRSENNCFLYGVFNGYDGNRVTNFVAQRLSAELLLGQLNTEHTEADVRRVLLQAFDVVERSFLESIDDALAEKASLQSQLPEGVPQHQLPPQYQKILERLKALEREISGGAMAVVAVLLNSKLYVANVGTNRALLCKSTVDGLQVTQLNMDHTTENEDELFRLSQLGLDAGKIKQMGVICGQESTRRIGDYKVKYGYTDIDLLSAAKSKPIIAEPEIHGAQPLDGVTGFLVLMSEGLYKALEAAHGPGQANQEIAAMIDTEFAKQTSLDAVAQAVVDRVKRIHSDTFASGGERAKFCPRHEDMTLLVRNFGYPLGEMSQPTPTPAPGGRVYPVSVPYSSAQSTSKTSVTLSLVMPSQGQMVNGSHSASTLDEATPTLTNQSPT
# Experiments:
# p38α [1] = conditions: time resolved FRET, non phospho p38α; ref Zhang et al., 2005; cited from earlier work
# p38α [2] = target: T1, p38α (Mus musculus, UniProt P47811); experiment: ITC binding to p38α; conditions: for association with p38α by ITC (in words): p38α alone, non phospho
# [3] = target: [p38α:TAB1(1-438)]complex (Mus musculus, UniProt P47811); experiment: ITC binding to [p38α:TAB1
# IRp38α = IRp38α co-expressed with TAB1 in HEK293 cells; format: cell-based; conditions: Fig. 1c
# How it was run: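 HEK293 cells were co-transfected with TAB1 and either p38α (HA-tagged, WT) or the gatekeeper mutant IRp38α, then exposed to BIRB793. p38 and TAB1 phosphorylation were read by immunoblot: dual-phospho p38 (Thr180/Tyr182) 1:4,000, total p38 1:15,000, overnight at 4 °C, ECL detection. Quantitation is from three independent transfections as mean ± s.d., analysed by one-way ANOVA with Bonferroni.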
# [4] = tested on: isolated perfused mouse hearts; experiment: contractile function of isolated perfused mouse hearts
# How it was run: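 Langendorff hearts from male C57BL/6 mice (pentobarbital 300mg/kg i.p., heparin 150 units) perfused at 80 mmHg with KHB (95% O2/5% CO2, 37°C). LV balloon EDP set 2-8 mmHg, paced 600 bpm. Inclusion required LVDP ≥60 mmHg and flow 1.5-3.5 ml/min. After 30 min baseline, coded TAT-TAB1 peptides at 15μM recirculated 15 min in 20 mL KHB. Preliminary runs used three concentrations (n=2). Two-way repeated-measures ANOVA, Bonferroni.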
# p38α [5] = experiment: co-transfection of HEK293 cells with TAB1 and p38α, p38 phosphorylation; format: cell-based
# [6] = tested on: p38 in wild-type (WT) hearts; experiment: p38 dual phosphorylation during global myocardial ischemia, WT hearts; conditions: WT mouse hearts, global ischemia 5, 10 and 15 mins; 10 μM
# [7] = tested on: p38 in hearts expressing the p38α Thr106Met gatekeeper mutant (IRα); experiment: p38 activity during global myocardial ischemia, IRα hearts; conditions: IRα mouse hearts, global ischemia 5, 10 and 15 mins; 10 μM
# p38 [8] = experiment: p38 activation in adult rat ventricular myocytes; format: cell-based; conditions: ARVMs; peptides fused to TAT; immunoblot, Fig. 6c
# How it was run: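 Rat ventricular myocytes were washed in M199 with penicillin, streptomycin, 2mM L-carnitine, 5mM creatine and 5mM taurine, pelleted at 100 g for 2 min and plated on laminin at 37°C in 5% CO2. After 1 h, non-adherent cells were removed and TAT-TAB1(371-416) peptides (WT, A/B mutant, scrambled) added in fresh medium. Immunoblots used dual-phospho p38 (Thr180/Tyr182; 1:4,000) and total p38 (1:15,000) antibodies, with ECL detection. One-way ANOVA, Bonferroni.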
# p38 [9] = experiment: p38 dual phosphorylation in isolated perfused mouse hearts; conditions: 15 mins exposure; immunoblot, Fig. 6g
# [10] = tested on: isolated adult rat cardiac myocytes; experiment: viability of adult rat ventricular myocytes; format: cell-based; conditions: ARVMs, later time points; peptides fused to TAT
# How it was run: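 Laminin-plated adult rat ventricular myocytes in supplemented M199 at 37°C in 5% CO2 were exposed to fluorescein (FAM)-labelled TAT-TAB1(371-416) peptides. They were imaged by confocal microscopy at later time points. Cell death was scored as a rounded cell appearance with homogeneous distribution of the fluorescein label.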
# p38α [11] = target: T1, p38α; experiment: co-expression of p38α and TAB1 in E. coli, p38α phosphorylation; format: cell-based; conditions: western blot; Fig. 1d, 5d; inhibitors 10 μM
# How it was run: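 Mouse p38α and TAB1 (full-length, 1-438 or 1-418) were co-expressed in E. coli from dual vectors, with p38α in the first MCS and TAB1 in the second. Controls were empty vector and p38α alone.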
# [12] = peptides fused to TAT, 15 μM, 15 min, recirculated, n=5 mouse hearts per group
molecule,measurement,setting,value
Nc1ncnc2c1ncn2[C@@H]1O[C@H](COP(=O)(O)OP(=O)(O)OP(=O)(O)O)[C@@H](O)[C@H]1O [ATP],Kd,p38α [1],13 ± 5.5 mM
Nc1ncnc2c1ncn2[C@@H]1O[C@H](CO[P@](=O)(O)O[P@](=O)(O)O[P@@](=O)(O)S)[C@@H](O)[C@H]1O [ATPγS],association with p38α by ITC (in words),p38α [2],no measurable association by ITC
same,Kd,[3],0.0053 mM
same,affinity for p38α in the presence of TAB1(1-438) (in words),"[3]; ITC, 1:1 stoichiometry",low μM affinity
"Cc1ccc(-n2nc(C(C)(C)C)cc2NC(=O)Nc2ccc(OCCN3CCOCC3)c3ccccc23)cc1 [BIRB796, reference compound]","pattern of phosphorylation on inhibitor exposure, IRp38α coexpressed with TAB1",IRp38α,altered
same,inhibition of p38α on effects of perfusion with TAB1(371-416) (WT),"[4]; LVDP and coronary flow, numbers per group WT=7 and WT+I=5, Fig. 6h",attenuates the effects of perfusion with TAB1(371-416)
C[S+]([O-])c1ccc(-c2nc(-c3ccncc3)c(-c3ccc(F)cc3)[nH]2)cc1 (stereo not shown) [SB203580],effect of inhibitor on TAB1-enhanced p38α dual phosphorylation,"p38α [5]; WTp38α, HEK293 cells, Fig. 1b",SB203580-sensitive
same,sensitivity of p38 dual phosphorylation to inhibitor,[6],sensitive
same,p38 activity (phosphorylation of TAB1 and HSP27) with inhibitor,[7],p38 remained active
GYGRKKRRQRRRGEMSQPTPTPAPGGRVYPVSAPASSAQSTSKTSVTLSLGAPSQGQMV [TAT-TAB1(371-416A/B)],maximum concentration that did not cause discernible contractile dysfunction,"[4]; isolated mouse heart, preliminary experiments",15 µM
GYGRKKRRQRRRGEMSQPTPTPAPGGRVYPVSVPYSSAQSTSKTSVTLSLVMPSQGQMV [TAT-TAB1(371-416)],p38 activation,p38 [8],caused p38 activation
same,coronary flow,"[4]; 15 μM, 15 min, recirculated, n=5 mouse hearts per group",reduction in coronary flow
same,developed pressure,[4]; [12],marked reduction in developed pressure
same,end-diastolic pressure,[4]; [12],elevation in the end-diastolic pressure
same,p38 dual phosphorylation in perfused hearts,p38 [9],p38 dual phosphorylation
same,cell death,[10],cell death
TAB1(371-416A/B) (EMSQPTPTPAPGGRVYPVSAPASSAQSTSKTSVTLSLGAPSQGQMV),association with p38α by ITC (in words),p38α [2],no binding was detected
same,p38 activation,p38 [8],but not TAB1(371-416A-B) caused p38 activation
"TAB1: TGF-β-activated protein kinase 1 (TAK1) binding protein 1, scaffold protein (EMSQPTPTPAPGGRVYPVSVPYSSAQSTSKTSVTLSLVMPSQGQMV)",p38α dual phosphorylation on co-expression in HEK293 cells,"p38α [5]; western blot, three independent transfections",enhanced p38α dual phosphorylation
same,p38α phosphorylation on co-expression in E. coli,p38α [11],enhanced
B1,−TΔS,"p38α [2]; 25°C, ΔG = ΔH-TΔS",5.1 kcal/mol
same,association with p38α by ITC (in words),p38α [2],binding affinity in the low micromolar range
